# Compound activity from PubChem.
# Diaph inh CS = inhibits diaphorase or chemically oxidizes, flagging diaphorase assay artifacts; diaphorase resazurin-to-resorufin fluorescence, NADH, 16 min; bacterial (C. kluyveri) enzyme, not human; inhibition, % at 20 µM; AID 1217; 190,000 tested, 0.69% active;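 active = primary screen inhibition at 20 µM above a set limit, cut at about 50% in these data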;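 also: plate controls were DMSO with full reaction for no effect and wells lacking NADH for full effect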
#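 Test system: diaphorase enzyme from Clostridium kluyveri; amount: diaphorase at 0.14 U/mL in enzyme working solution; detection: fluorescence of resorufin formed from resazurin, Ex 544/Em 590 nm; times: reaction incubation of 16 min at room temperature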
# Diaph act CS = activates diaphorase or chemically reduces, flagging diaphorase assay artifacts. AID 1229. Diaphorase/resazurin coupled assay, resorufin fluorescence, 16 min; stronger effect = higher value; 1 = vehicle wells, 0 = NADH-free wells. 190,000 tested, 0.005% active. activation factor at 20 µM;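 active = diaphorase activity raised at least twofold by the compound at 20 µM; inactive = activation factor below 2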
#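 test system = bacterial diaphorase enzyme (C. kluyveri) | quantity = enzyme 0.07 U/mL final | reagent = NADH substrate 0.114 mM plus resazurin dye 0.1 mM, final | incubation = 16 min enzyme reaction, ambient temperature | buffer or medium = HEPES pH 7.4 buffer with MgCl2 and Tween 20 | signal = fluorescence of resorufin, 544 nm excitation, 590 nm emission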
# PMI act satM6P = increases human PMI activity with near-saturating mannose 6-phosphate | activation factor at 20 µM | P34949 | 190,000 tested, 0.34% active | coupled PMI enzyme assay, resazurin fluorescence, 20 min; stronger effect = higher value; 1 = untreated enzyme, 0 = substrate-free blank;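 active = activation factor of 2 or more at 20 µM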
# Target sequence (P34949 whole entry, looked up): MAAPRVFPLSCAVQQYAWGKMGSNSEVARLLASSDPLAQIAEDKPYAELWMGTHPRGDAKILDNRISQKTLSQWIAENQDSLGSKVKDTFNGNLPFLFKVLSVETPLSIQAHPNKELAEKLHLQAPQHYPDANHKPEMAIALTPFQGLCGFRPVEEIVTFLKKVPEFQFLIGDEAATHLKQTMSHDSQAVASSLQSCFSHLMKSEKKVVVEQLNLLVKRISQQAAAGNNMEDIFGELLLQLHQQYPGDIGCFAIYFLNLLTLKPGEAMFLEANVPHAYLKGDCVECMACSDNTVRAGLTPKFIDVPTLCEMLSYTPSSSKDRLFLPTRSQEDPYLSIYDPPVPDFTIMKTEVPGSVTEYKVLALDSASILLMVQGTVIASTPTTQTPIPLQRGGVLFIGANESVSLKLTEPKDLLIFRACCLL
#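 assay system = human phosphomannose isomerase with PGI, G6PDH, diaphorase coupling enzymes | quantity = 15 ng/mL PMI | incubation = enzyme reaction with compound 20 min at room temperature | medium = HEPES pH 7.4 buffer with MgCl2 and Tween-20 | compound dosing = one concentration, 20 µM, in 1% DMSO | measured by = Diaphorase-driven resazurin-to-resorufin fluorescence, excitation 544, emission 590 nm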
# G6PDH counter = counter-screen for G6PDH assay hits: L. mesenteroides G6PDH inhibition; Purified L. mesenteroides G6PDH, diaphorase/resazurin coupled fluorescence, 45 min; inhibition, % at 5 µM; 200,000 tested, 0.12% active; AID 1020; in the data active = inhibition above about 50%
# PMI activator = phosphomannose isomerase (human) activation. AID 1214. activation factor at 20 µM. purified human PMI, coupled resazurin fluorescence, 20 min; stronger effect = higher value; 1 = vehicle control, 0 substrate-free wells. 190,000 tested, 0.005% active;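 active = activation factor of 2 or more at 20 µM, relative to plate controls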
# * hit, by the source's call; . = not tested or not shown. Most compounds without a hit are left out; they make up all but 1.1% or so of the library.
SMILES,Diaph inh CS,Diaph act CS,PMI act satM6P,G6PDH counter,PMI activator
Oc1ccc(Cl)cc1C1=NNC(c2ccc(Cl)cc2)C1 (stereo unspecified),11,0.9,1.1,-8,1.2
Cc1cc(C)c2c(N)c(C(=O)N3CCc4ccccc4C3)sc2n1,30,0.7,2*,9,1.5
C/C(=N\Nc1ccc(Cl)c(Cl)c1)c1ccc(-n2ccnc2)cc1,5,0.9,2.6*,-6,1.7
COc1ccc(CCNC(=O)c2cc3c(C)nccc3[nH]c2=O)cc1OC,6,0.9,0.9,10,0.9
Cc1cc[n+](C2=C([O-])c3ccccc3C(=O)/C2=N\S(=O)(=O)c2cccs2)cc1C,14,0.9,0.6,54*,1.1
CCN1CCN(C(=S)c2ccc([N+](=O)[O-])cc2)CC1,8,0.9,0.9,-12,0.9
CCOc1ccc(/C=C/C(=O)c2cc(Br)ccc(=O)c2O)cc1,27,0.7,2*,1,1.6
Cc1cc(O)c(C=O)c2c1C(=O)Oc1c(CO)c(O)c3c(c1O2)C(O)OC3=O (stereo unspecified),75*,0.3,0.6,21,0.7
CCNc1ccc(Br)cc(C(=O)/C=C/c2ccc(Cl)cc2Cl)c1=O,54*,0.5,1.3,21,1.1
O=C(CCCSc1ccccc1)Nc1nc(-c2ccccn2)cs1,12,0.9,1,7,1
COc1cc2c(cc1OC)CN(Cc1cc(=O)oc3c(C)c(C)ccc13)CC2,16,0.8,1.8,-31,1.5
COc1ccc(CCNC(N)=S)cc1OC,19,0.8,1,12,0.9
CC1(C)CC(=O)c2cc(C(=O)Nn3cnnc3)c(=O)n(-c3ccccc3)c2C1,0,1,1,5,1
S=c1[nH]nc(C2CCCCC2)n1/N=C/C(Cl)=C\c1ccccc1,25,0.7,0.8,-38,0.8
CN1CCN(C(=O)C23CC4CC(C2)CC(c2ccccc2)(C4)C3)CC1,9,0.9,0.9,10,0.9
O=C(CSc1nc2ccccc2s1)NNC(=O)Nc1ccc(Cl)c(Cl)c1,18,0.8,0.8,-50,0.8
O=c1cccccc1NCc1ccccc1,33,0.7,0.9,13,0.8
Cc1ccc(Nc2nc(-c3ccc(O)c(O)c3)cs2)nc1,83*,0.2,0.5,24,0.3
CCc1ccc(NC(=O)C(CC)c2ccccc2)cc1 (stereo unspecified),6,0.9,1.2,5,1.1
CC1(C)Oc2ccc(C(=O)NN)cc2NC1=O,-12,1.1,1.1,7,1
O=C(c1ccc2nc(-c3ccco3)c(-c3ccco3)nc2c1)N1CCN(c2ncccn2)CC1,66*,0.3,0.7,27,0.9
CCOc1ccc(-c2nnc3ccc(SC(C)C)nn23)cc1,60*,0.4,1,15,0.9
COC(=O)C1SCC2C(=O)N(Cc3ccc(Cl)c(Cl)c3)CC(=O)N21 (stereo unspecified),14,0.9,0.9,10,0.9
CC1(C)CC(=O)C2=C(C1)c1c(ccc3ccccc13)NC2c1ccco1 (stereo unspecified),22,0.8,1,6,1
COC(=O)c1c(NC(=S)Nc2ccc(C(=O)N3CCOCC3)cc2)sc2c1CCC2,30,0.7,0.7,4,0.7
SMILES,Diaph inh CS,Diaph act CS,PMI act satM6P,G6PDH counter,PMI activator
O=C(O)c1cccc(NC(=S)N/N=C/c2ccccc2OCc2ccc(Br)cc2)c1,51*,0.5,1.1,-2,1
COc1ccc(N/N=C(/N=Nc2nc(C)cc(=O)[nH]2)c2ccccc2)cc1,-12,1.1,2.3*,-4,1.8
CCSc1oc(-c2ccco2)nc1S(=O)(=O)c1ccc(F)cc1,22,0.8,1.6,-23,1.2
CC(C)c1nc2sc3c(=O)[nH]c(=S)[nH]c3c2c2c1CCC2,85*,0.1,1,4,0.8
COc1ccccc1N1CCN(C(=O)c2ccc(CN3CCOCC3)cc2)CC1,-2,1,1.1,12,1.1
CCc1cc(CNC(=O)CC2C(=O)NCCN2Cc2cccc(OC)c2)on1 (stereo unspecified),3,1,0.9,-3,1
CCC1(C)Cc2c(sc3nnn(Cc4ccccc4Cl)c(=O)c23)CO1 (stereo unspecified),57*,0.4,1,4,0.9
COc1cc(NC(c2ccccc2)c2ccccc2)cc(OC)c1OC,77*,0.2,0.4,15,0.4
Cc1nc2c(C(=O)NCc3ccccc3Cl)c[nH]n2c(=O)c1Cl,15,0.8,1,-11,1
C=C1c2cc(C)ccc2NC(=O)N1c1ccccc1,5,1,2.9*,11,1.8
Cc1ccc(C)c(N/N=C2\CCCNC2=O)c1,18,0.8,2.5*,-5,1.8
COc1ccc(C(=O)N2CCN(Cc3cc(OC)c(O)c(OC)c3)CC2)cc1OC,29,0.7,0.4,55*,0.7
CCOC(=O)c1cc2c(=O)n3ccccc3nc2n(Cc2ccco2)c1=NC(=O)c1ccc(OC)cc1,35,0.7,0.7,8,1.1
Cc1cccc(-n2c(=S)[nH]c3sc4c(c3c2=O)CCc2ccccc2-4)c1,70*,0.3,0.2,0,0.2
CCOC(=O)/C(=N/Nc1ccccc1)N1CCCc2ccccc21,10,0.9,2.4*,26,1.5
COCCN1C(=O)Cc2c1nc(N)c1c(N)nc(N3CCN(c4ccc(F)cc4)CC3)c(C#N)c21,43,0.6,0.4,4,0.6
O=C(CSc1ccc2nnc(-c3ccc(F)cc3)n2n1)N1CCCc2ccccc21,59*,0.4,1.1,-1,0.9
CCC1=NN2C(=N)/C(=C\c3cccn3-c3ccc(C)c(C)c3)C(=O)N=C2S1,27,0.7,1.1,-2,1
CN(C(=O)CSc1nnnn1-c1ccccc1)C1CCS(=O)(=O)C1 (stereo unspecified),4,1,1,0,1
Cc1cc(C)c2c(N)c(C(=O)NCc3ccco3)sc2n1,13,0.9,2*,9,1.7
COc1ccc2cc(C(c3nnnn3C3CCCC3)N3CCc4ccccc4C3)c(=O)[nH]c2c1 (stereo unspecified),56*,0.4,1.2,17,1
CCN(CC)CCNC(=O)c1cccc(NC(=O)C(=O)c2cc(Br)ccc2NC(C)=O)c1,20,0.8,1,-5,0.9
CCC(=O)N(CC)C1=C(O)c2ccccc2C(=O)C1=O,37,0.6,0.8,52*,0.8
Cc1ccc(/C=N/Nc2ccc(C(=O)O)cc2)o1,8,0.9,1.1,7,1.1
CC(N1CCOC1=O)S(=O)(=O)c1ccccc1 (stereo unspecified),6,0.9,2*,-4,1.6
CCOc1ccc(CC(=O)C2C(=O)CC(C)(C)CC2=O)cc1OCC,-9,1.1,1.4,7,1.4
O=C(N/N=C1/SCC(=O)N1Cc1ccco1)c1ccccc1F,5,1,1,2,1
